Test results from ChEMBL document CHEMBL4715791, “Enhancing Therapeutic Efficacy of Cisplatin by Blocking DNA Damage Repair” (ACS Med Chem Lett, 2016).
Calls of active or inactive are those of the source. The calls are words filed in the database; no cut-off is given here.

Legend:
HeLa [1] = experiment: Inhibition of PP2A in human HeLa cells assessed as enzyme activity at 10 uM measured after 3 hrs by malachite green phosphatase assay relative to control; assay type: cell-based; design: scale not given: the % may be the effect or the level left
Procedure, shortened: (§1)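 PP2A activity measured in HeLa cells after 3 h exposure to compound, alone or combined with cisplatin. Activity expressed as % of untreated control.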

HeLa [2] = experiment: Inhibition of PP2A in human HeLa cells assessed as enzyme activity at 10 uM measured after 3 hrs in presence of cisplatin by malachite green phosphatase assay relative to control; assay type: cell-based; design: scale not given: the % may be the effect or the level left; procedure, shortened: as §1
A549 [3] = experiment: Synergistic anticancer activity against human A549 cells assessed as combination index at cisplatin:compound ratio of 1:0.5 to 1:3 measured after 24 hrs in presence of cisplatin by MTT based Chou-Talalay method; assay type: functional
Procedure, shortened: (§2)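 Cisplatin and compound given together at fixed molar ratios. Viability read by MTT. Combination index computed at 50% inhibition (CI50); below 1 = synergism, 1 = additivity, above 1 = antagonism. Tested at 24, 48 and 72 h incubation.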

HeLa [4] = experiment: Synergistic anticancer activity against human HeLa cells assessed as combination index at cisplatin to compound ratio of 1:0.5 measured after 24 hrs by MTT based Chou-Talalay method; assay type: functional; procedure, shortened: as §2
HeLa [5] = experiment: Antagonistic anticancer activity against human HeLa cells assessed as combination index at cisplatin to compound ratio of 1:2 measured after 48 to 72 hrs by MTT based Chou-Talalay method; assay type: functional; details: time 48-72 hrs; procedure, shortened: as §2
HeLa [6] = experiment: Antagonistic anticancer activity against human HeLa cells assessed as combination index at cisplatin to compound ratio of 1:0.3 measured after 48 to 72 hrs by MTT based Chou-Talalay method; assay type: functional; details: time 48-72 hrs; procedure, shortened: as §2
HeLa [7] = experiment: Synergistic anticancer activity against human HeLa cells assessed as combination index at cisplatin to compound ratio of 1:1 measured after 24 to 72 hrs by MTT based Chou-Talalay method; assay type: functional; details: time 24-72 hrs; procedure, shortened: as §2
A549 [8] = experiment: Potentiation of cisplatin-induced apoptosis in human A549 cells at 32.7 uM measured after 24 hrs in presence of cisplatin by annexinV-FITC/propidium iodide staining based flow cytometry (reference value: 36.9%); assay type: functional
A549 [9] = experiment: Induction of apoptosis in human A549 cells at 32.7 uM measured after 24 hrs by annexinV-FITC/propidium iodide staining based flow cytometry relative to control; assay type: functional
HeLa [10] = experiment: Induction of apoptosis in human HeLa cells assessed as early apoptotic cells at 6.8 uM measured after 24 hrs by annexinV-FITC/propidium iodide staining based flow cytometry relative to control; assay type: functional
HeLa [11] = experiment: Potentiation of cisplatin-induced apoptosis in human HeLa cells assessed as early apoptotic cells at 6.8 uM measured after 24 hrs in presence of cisplatin by annexinV-FITC/propidium iodide staining based flow cytometry (reference value: 4.8%); assay type: functional
HeLa [12] = experiment: Induction of apoptosis in human HeLa cells assessed as late apoptotic cells at 6.8 uM measured after 24 hrs by annexinV-FITC/propidium iodide staining based flow cytometry relative to control; assay type: functional
HeLa [13] = experiment: Potentiation of cisplatin-induced apoptosis in human HeLa cells assessed as late apoptotic cells at 6.8 uM measured after 24 hrs in presence of cisplatin by annexinV-FITC/propidium iodide staining based flow cytometry (reference value: 54%); assay type: functional
HeLa [14] = experiment: Induction of cell cycle arrest in human HeLa cells assessed as accumulation at G1 phase at 6.8 uM measured after 24 hrs by propidium iodide/RNase staining based flow cytometry (reference value: 62.27 %); assay type: functional
HeLa [15] = experiment: Induction of cell cycle arrest in human HeLa cells assessed as accumulation at G2/M phase at 6.8 uM measured after 24 hrs by propidium iodide/RNase staining based flow cytometry (reference value: 10.52 %); assay type: functional
HeLa [16] = experiment: Induction of cell cycle arrest in human HeLa cells assessed as accumulation at S phase at 6.8 uM measured after 24 hrs by propidium iodide/RNase staining based flow cytometry (reference value: 27.21 %); assay type: functional
HeLa [17] = experiment: Potentiation of cisplatin-induced cell cycle arrest in human HeLa cells assessed as accumulation at G1 phase at 6.8 uM measured after 24 hrs in presence of cisplatin by propidium iodide/RNase staining based flow cytometry (reference value: 61.13 %); assay type: functional
HeLa [18] = experiment: Potentiation of cisplatin-induced cell cycle arrest in human HeLa cells assessed as accumulation at G2/M phase at 6.8 uM measured after 24 hrs in presence of cisplatin by propidium iodide/RNase staining based flow cytometry (reference value: 11.69 %); assay type: functional
HeLa [19] = experiment: Potentiation of cisplatin-induced cell cycle arrest in human HeLa cells assessed as accumulation at S phase at 6.8 uM measured after 24 hrs in presence of cisplatin by propidium iodide/RNase staining based flow cytometry (reference value: 27.18 %); assay type: functional
A549 [20] = experiment: Induction of cell cycle arrest in human A549 cells assessed as accumulation at G1 phase at 32.7 uM measured after 24 hrs by propidium iodide/RNase staining based flow cytometry (reference value: 60.8 %); assay type: functional
A549 [21] = experiment: Induction of cell cycle arrest in human A549 cells assessed as accumulation at G2/M phase at 32.7 uM measured after 24 hrs by propidium iodide/RNase staining based flow cytometry (reference value: 11.7 %); assay type: functional
A549 [22] = experiment: Induction of cell cycle arrest in human A549 cells assessed as accumulation at S phase at 32.7 uM measured after 24 hrs by propidium iodide/RNase staining based flow cytometry (reference value: 27.5 %); assay type: functional
A549 [23] = experiment: Potentiation of cisplatin-induced cell cycle arrest in human A549 cells assessed as accumulation at G1 phase at 32.7 uM measured after 24 hrs in presence of cisplatin by propidium iodide/RNase staining based flow cytometry (reference value: 42.35%); assay type: functional
A549 [24] = experiment: Potentiation of cisplatin-induced cell cycle arrest in human A549 cells assessed as accumulation at G2/M phase at 32.7 uM measured after 24 hrs in presence of cisplatin by propidium iodide/RNase staining based flow cytometry (reference value: 36.13 %); assay type: functional
A549 [25] = experiment: Potentiation of cisplatin-induced cell cycle arrest in human A549 cells assessed as accumulation at S phase at 32.7 uM measured after 24 hrs in presence of cisplatin by propidium iodide/RNase staining based flow cytometry (reference value: 21.52 %); assay type: functional
HeLa [26] = experiment: Inhibition of PP2A in human HeLa cells assessed as increase in phosphorylated Akt expression level at 2.5 uM measured after 24 hrs by Hoechst staining based immunofluorescence assay; assay type: cell-based
HeLa [27] = experiment: Effect on tubulin expression in human HeLa cells at 2.5 uM measured after 24 hrs by Hoechst staining based immunofluorescence assay; assay type: functional, cell-based
HeLa [28] = experiment: Effect on total Akt expression in human HeLa cells at 2.5 uM measured after 24 hrs by Hoechst staining based immunofluorescence assay; assay type: functional, cell-based
HeLa [29] = experiment: Inhibition of PP2A in human HeLa cells assessed as increase in phosphorylated ERK expression level at 2.5 uM measured after 24 hrs by Western blot analysis; assay type: cell-based
Procedure, shortened: (§3)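 HeLa cells exposed 24 h to cisplatin, compound or the combination. P-Akt and P-ERK read by Western blot.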

U14 [30] = experiment: Antitumor activity against mouse U14 cells implanted in Kunming mouse assessed as tumor growth inhibition at 1.5 mg/kg, ip administered on day 2, 5, 8 measured after 1 week by caliper method; assay type: functional, organism-based; details: time 1.0 weeks
Procedure, shortened: (§4)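 KM mice bearing subcutaneous U14 mouse cervical cancer xenografts. Groups received saline, cisplatin 5 mg/kg, compound 1.5 mg/kg, or both (1:1 molar ratio). Relative tumor volume followed over about 2 weeks.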

U14 [31] = experiment: Antitumor activity against mouse U14 cells implanted in Kunming mouse assessed as tumor growth inhibition at 1.5 mg/kg, ip administered on day 2, 5, 8 measured after 2 weeks by caliper method; assay type: functional, organism-based; procedure, shortened: as §4
[32] = Potentiation of cisplatin-induced antitumor activity against mouse U14 cells implanted in Kunming mouse assessed as tumor volume at 1.5 mg/kg, ip administered on day 2, 5, 8 cotreated with cisplatin at 5 mg/kg, ip on day 1, 4, 7 and measured at day 10 by caliper method (reference value: 178 +/- 33 mm3); assay type: functional; details: time 10 day; procedure, shortened: as §4
[33] = Toxicity in Kunming mouse implanted with mouse U14 cells assessed as change in body weight at 1.5 mg/kg, ip administered on day 2, 5, 8; assay type: organism-based; details: in vivo, 72 h, time 3 day
Procedure, shortened: (§5)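 U14-xenografted KM mice given saline, cisplatin 5 mg/kg, compound 1.5 mg/kg or both. Body weight monitored as a measure of systemic toxicity.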

[34] = Toxicity in Kunming mouse implanted with mouse U14 cells assessed as reduction in body weight at 1.5 mg/kg, ip administered on day 2, 5, 8 cotreated with cisplatin at 5 mg/kg, ip on day 1, 4, 7 and measured after 1 week; assay type: organism-based; details: in vivo, 168 h, time 1 weeks; procedure, shortened: as §5
[35] = Toxicity in Kunming mouse implanted with mouse U14 cells assessed as reduction in body weight at 1.5 mg/kg, ip administered on day 2, 5, 8 cotreated with cisplatin at 5 mg/kg, ip on day 1, 4, 7 and measured after 2 weeks; assay type: organism-based; details: in vivo, 336 h; procedure, shortened: as §5
HeLa [36] = experiment: Anticancer activity against human HeLa cells assessed as reduction in cell viability measured after 24 to 72 hrs by MTT assay; assay type: functional, cell-based; details: dose 1-100 µM, time 24-72 hrs
Procedure, shortened: (§6)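 MTT viability assay in HeLa and A549 cells, with concentration- and time-dependent exposures.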

HeLa [37] = experiment: Anticancer activity against human HeLa cells assessed as reduction in cell viability at 1 to 100 uM by MTT assay; assay type: functional, cell-based; details: dose 1-100 µM, time 24-72 hrs, TDE = time-dependent effect
A549 [38] = experiment: Anticancer activity against human A549 cells assessed as reduction in cell viability measured after 24 to 72 hrs by MTT assay; assay type: functional, cell-based; details: time 24-72 hrs; procedure, shortened: as §6
HeLa [39] = experiment: Inhibition of PP2A in human HeLa cells assessed as increase in phosphorylated Akt expression level at 2.5 uM measured after 24 hrs in presence of cisplatin by Hoechst staining based immunofluorescence assay; assay type: cell-based
HeLa [40] = experiment: Effect on total Akt expression in human HeLa cells at 2.5 uM measured after 24 hrs in presence of cisplatin by Hoechst staining based immunofluorescence assay; assay type: functional, cell-based
HeLa [41] = experiment: Inhibition of PP2A in human HeLa cells assessed as increase in phosphorylated ERK expression level at 2.5 uM measured after 24 hrs by Hoechst staining based immunofluorescence assay; assay type: cell-based
HeLa [42] = experiment: Inhibition of PP2A in human HeLa cells assessed as increase in phosphorylated ERK expression level at 2.5 uM measured after 24 hrs in presence of cisplatin by Hoechst staining based immunofluorescence assay; assay type: cell-based
HeLa [43] = experiment: Effect on total ERK level in human HeLa cells at 2.5 uM measured after 24 hrs by Hoechst staining based immunofluorescence assay; assay type: functional, cell-based
HeLa [44] = experiment: Effect on total ERK level in human HeLa cells at 2.5 uM measured after 24 hrs in presence of cisplatin by Hoechst staining based immunofluorescence assay; assay type: functional, cell-based
HeLa [45] = experiment: Inhibition of PP2A in human HeLa cells assessed as increase in phosphorylated AKT expression level at 2.5 uM measured after 24 hrs by Western blot analysis; assay type: cell-based; procedure, shortened: as §3
HeLa [46] = experiment: Effect on tubulin expression in human HeLa cells at 2.5 uM measured after 24 hrs in presence of cisplatin by DAPI staining based immunofluorescence assay

## CC(C)(C)OC(=O)N1CCN(C(=O)C2C3CCC(O3)C2C(=O)O)CC1 (stereo unspecified)
HeLa [1]
  Activity: 78.5%
HeLa [2]
  Activity: 86%
A549 [3]
  CI50: <1
HeLa [4]
  CI50: <1
HeLa [5]
  CI50: >1
HeLa [6]
  CI50: >1
HeLa [7]
  CI50: <1
A549 [8]
  Activity: 41.5%
A549 [9]
  Activity: 35.5%
HeLa [10]
  Activity: 5.4%
HeLa [11]
  Activity: 6.4%
HeLa [12]
  Activity: 21.8%
HeLa [13]
  Activity: 64.1%
HeLa [14]
  Activity: 42.51%
HeLa [15]
  Activity: 23.28%
HeLa [16]
  Activity: 34.21%
HeLa [17]
  Activity: 40.67%
HeLa [18]
  Activity: 31.46%
HeLa [19]
  Activity: 27.87%
A549 [20]
  Activity: 52.07%
A549 [21]
  Activity: 11.32%
A549 [22]
  Activity: 36.61%
A549 [23]
  Activity: 38.95%
A549 [24]
  Activity: 15.34%
A549 [25]
  Activity: 45.71%
HeLa [26]
  inhibition: Active
HeLa [27]
  Activity: inactive
HeLa [28]
  Activity: inactive
HeLa [29]
  inhibition: Active
U14 [30]
  growth inhibition (GI): inactive
U14 [31]
  growth inhibition (GI): Active
[32]
  Activity: 97 mm3
[33]
  Activity: Toxic
[34]
  Activity: Toxic
[35]
  Activity: Non-Toxic
HeLa [36]
  Activity: Dose-dependent effect
HeLa [37]
  Activity: Tde
A549 [38]
  Activity: Active
HeLa [39]
  inhibition: Active
HeLa [40]
  Activity: inactive
HeLa [41]
  inhibition: Active
HeLa [42]
  inhibition: Active
HeLa [43]
  Activity: inactive
HeLa [44]
  Activity: inactive
HeLa [45]
  inhibition: Active
HeLa [46]
  Activity: inactive
